Data taken from ChEMBL document CHEMBL1649368, “Novel isatinyl thiosemicarbazones derivatives as potential molecule to combat HIV-TB co-infection” (Eur J Med Chem, 2011).
In brackets after ≈: the same amount, converted by molar mass.

Columns and labels:
[1] = system: Human immunodeficiency virus 1; test: Antiviral activity against HIV1 3B infected in human MT4 cells assessed as protection against virus-induced cytopathogenicity after 5 days by microtiter plate analysis; type: functional, organism-based; settings: Human immunodeficiency virus 1, 3B, MT4, 120 h
In short: (§1)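 MT-4 cells were grown in RPMI-1640 DM with 10% heat-inactivated calf serum and gentamicin. HIV-1 IIIB (100 CCID50) or mock infection was run in parallel with compounds in triplicate, at 37 °C and 5% CO2 for 5 days. Viability was read by MTT spectrophotometry. EC50 was the 50% reduction in virus cytopathic effect; CC50 was the 50% loss of mock-infected cell viability.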

[2] = Cytotoxicity against human MT4 cells after 5 days by spectrophotometry; type: cell-based; in short: as §1
[3] = system: Mycobacterium tuberculosis; test: Antimycobacterial activity against Mycobacterium tuberculosis H37Ra by agar dilution method; type: functional
In short: (§2)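 Log-phase MTB was tested by agar dilution on Middlebrook 7H11 with OADC, following NCCLS guidance. MIC was the lowest concentration giving complete growth inhibition, determined in triplicate.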

[4] = system: Mycobacterium tuberculosis; test: Antimycobacterial activity against Mycobacterium tuberculosis H37Ra assessed as inhibition of bacterial growth in dormant phase; type: functional
In short: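 MTB grown in 7H9 with glycerol, OADC and Tween 80 at 37 °C with rolling to OD600 ~0.6, then washed and held in PBS 6 weeks at 37 °C. Starved cells (~1×10^7 in 1 mL PBS) were exposed to compounds in DMSO at various concentrations for 7 days with shaking. After washing, dilutions were plated on antibiotic-free 7H11 and counted after 4 weeks. MIC was complete growth inhibition, in triplicate.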

[5] = system: Mycobacterium tuberculosis; test: Antimycobacterial activity against Mycobacterium tuberculosis H37Ra assessed as inhibition of bacterial growth in log phase by agar dilution method; type: functional; in short: as §2

| Structure (SMILES) | EC50 [1] | CC50 at 120 h [2] | MIC [3] | MIC [4] | MIC [5] |
| --- | --- | --- | --- | --- | --- |
| Cc1ccc2c(c1)/C(=N/NC(=S)NO)C(=O)N2CN1CCN(c2cc3c(cc2F)c(=O)c(C(=O)O)cn3C2CC2)CC1 | 20.9 µM | 304 µM | 0.67 µM (≈ 0.398 µg/mL) | 12.1 µM (≈ 7.19 µg/mL) | – |
| CONC(=S)N/N=C1\C(=O)N(CN2CCN(c3ccccc3)CC2)c2ccc(Cl)cc21 | 17.7 µM | 267 µM | 13.6 µM (≈ 6.25 µg/mL) | – | – |
| CCN(CC)CN1C(=O)/C(=N\NC(=S)NOC)c2cc(F)ccc21 | 29.7 µM | 490 µM | 4.41 µM (≈ 1.56 µg/mL) | – | – |
| CCN(CC)CN1C(=O)/C(=N\NC(=S)NO)c2cc(Cl)ccc21 | 121 µM | 562 µM | 70.3 µM (≈ 25 µg/mL) | – | – |
| CONC(=S)N/N=C1\C(=O)N(CN2CCOCC2)c2ccc(Cl)cc21 | 28.4 µM | 322 µM | 4.06 µM (≈ 1.56 µg/mL) | – | – |
| CONC(=S)N/N=C1\C(=O)N(CN(C)C)c2ccc(C)cc21 | 64.1 µM | 622 µM | 19.4 µM (≈ 6.25 µg/mL) | – | – |
| CCn1cc(C(=O)O)c(=O)c2cc(F)c(N3CCN(CN4C(=O)/C(=N\NC(=S)NOC)c5cc(F)ccc54)C(C)C3)c(F)c21 (configuration not stated) | 4.43 µM | 178 µM | 0.63 µM (≈ 0.398 µg/mL) | – | – |
| O=C1/C(=N\NC(=S)NO)c2cc(Cl)ccc2N1CN1CCOCC1 | 35.1 µM | 348 µM | 6.11 µM (≈ 2.26 µg/mL) | – | – |
| COc1c(N2CCN(CN3C(=O)/C(=N\NC(=S)NO)c4cc(C)ccc43)C(C)C2)c(F)cc2c(=O)c(C(=O)O)cn(C3CC3)c12 (configuration not stated) | 11.1 µM | 276 µM | 0.63 µM (≈ 0.402 µg/mL) | – | – |
| CCn1cc(C(=O)O)c(=O)c2cc(F)c(N3CCN(CN4C(=O)/C(=N\NC(=S)NO)c5cc(C)ccc54)CC3)cc21 | 16.9 µM | 327 µM | 1.34 µM (≈ 0.779 µg/mL) | – | – |
| CCn1cc(C(=O)O)c(=O)c2cc(F)c(N3CCN(CN4C(=O)/C(=N\NC(=S)NO)c5cc(F)ccc54)CC3)cc21 | 18.4 µM | 208 µM | 1.33 µM (≈ 0.779 µg/mL) | – | – |
| CONC(=S)N/N=C1\C(=O)N(CN(C)C)c2ccc(Cl)cc21 | 57.9 µM | 552 µM | 18.3 µM (≈ 6.25 µg/mL) | – | – |
| CONC(=S)N/N=C1\C(=O)N(CN2CCN(c3ccccc3)CC2)c2ccc(F)cc21 | 18.1 µM | 227 µM | 7.07 µM (≈ 3.13 µg/mL) | – | – |
| CONC(=S)N/N=C1\C(=O)N(CN2CCN(c3ccccc3)CC2)c2ccc(C)cc21 | 17.3 µM | 276 µM | 12.4 µM (≈ 5.42 µg/mL) | – | – |
| COc1ccc(N2CCN(CN3C(=O)/C(=N\NC(=S)NO)c4cc(C)ccc43)CC2)cc1 | 15 µM | 321 µM | 13.8 µM (≈ 6.25 µg/mL) | – | – |
| CO[C@H]1/C=C/O[C@@]2(C)Oc3c(C)c(O)c4c(O)c(c(/C=N/N5CCN(C)CC5)c(O)c4c3C2=O)NC(=O)/C(C)=C\C=C\[C@H](C)[C@H](O)[C@@H](C)[C@@H](O)[C@@H](C)[C@H](OC(C)=O)[C@@H]1C [RIFAMPIN] | – | – | – | 15.2 µM (≈ 12.5 µg/mL) | 0.12 µM (≈ 0.0988 µg/mL) |
| COc1c(N2CCN(CN3C(=O)/C(=N\NC(=S)NO)c4cc(F)ccc43)C(C)C2)c(F)cc2c(=O)c(C(=O)O)cn(C3CC3)c12 (configuration not stated) | 4.18 µM | 206 µM | 0.16 µM (≈ 0.103 µg/mL) | – | – |
| Cc1ccnc2c1NC(=O)c1cccnc1N2C1CC1 [NEVIRAPINE] | 0.13 µM | 156 µM | – | – | – |
| O=C1/C(=N\NC(=S)NO)c2cc(F)ccc2N1CN1CCN(c2ccccc2)CC1 | 19.6 µM | 251 µM | 7.3 µM (≈ 3.13 µg/mL) | – | – |
| CCn1cc(C(=O)O)c(=O)c2cc(F)c(N3CCN(CN4C(=O)/C(=N\NC(=S)NO)c5cc(Cl)ccc54)C(C)C3)c(F)c21 (configuration not stated) | 23.2 µM | 209 µM | 1.23 µM (≈ 0.78 µg/mL) | – | – |
| O=C1/C(=N\NC(=S)NO)c2cc(Cl)ccc2N1CN1CCN(c2ccccc2)CC1 | 28.3 µM | 273 µM | 28.1 µM (≈ 12.5 µg/mL) | – | – |
| CONC(=S)N/N=C1\C(=O)N(CN2CCOCC2)c2ccc(C)cc21 | 45.1 µM | 365 µM | 4.29 µM (≈ 1.56 µg/mL) | – | – |
| CCN(CC)CN1C(=O)/C(=N\NC(=S)NO)c2cc(F)ccc21 | 36.2 µM | 521 µM | 9.22 µM (≈ 3.13 µg/mL) | – | – |
| Cc1ccc2c(c1)/C(=N/NC(=S)NO)C(=O)N2CN(C)C | 113 µM | 651 µM | 81.3 µM (≈ 25 µg/mL) | – | – |
| COc1ccc(N2CCN(CN3C(=O)/C(=N\NC(=S)NO)c4cc(F)ccc43)CC2)cc1 | 14.7 µM | 260 µM | 6.83 µM (≈ 3.13 µg/mL) | – | – |
| CONC(=S)N/N=C1\C(=O)N(CN2CCN(c3c(F)cc4c(=O)c(C(=O)O)cn(C5CC5)c4c3OC)CC2C)c2ccc(Cl)cc21 (configuration not stated) | 7.14 µM | 164 µM | 0.3 µM (≈ 0.202 µg/mL) | – | – |
